Source: PubChem (several laboratories)
MPTP block: inhibitors of mitochondrial permeability transition pore | isolated mouse mitochondria, Ca2+ swelling absorbance, 30 min | inhibition, % at 10 µM | 360,000 tested, 1.4% active | AID 602449;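 active = inhibition of 50% or more, scaled per plate between neutral and stimulator controls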;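 also: 0% = DMSO wells given calcium and 100% = 1 mM EGTA wells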
MT1-MMP act inh: inhibitors of human MT1-MMP activation. AID 651647. HT1080 RFP-PRO-GFP cells, GFP/RFP ratio fluorescence, overnight; percent of plate control window, DMSO zero. 360,000 tested, 0.061% active. GFP/RFP ratio change, % at 20 µM. P50281;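 active = GFP/RFP ratio change of at least 30% with cell ATP level not reduced by more than half and red fluorescence within 50% of control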
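Assay system: RFP-PRO-GFP reporter HT1080 cells; read-out basis: GFP/RFP fluorescence ratio; benchmarks: DMSO wells and RFP-L50D-GFP cells; doses: 20 µM single dose, 1% DMSO; schedule: overnight cell settling, then overnight compound exposure, 37 °C, 5% CO2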
ADAM17 inh: inhibitors of human ADAM17 | P78536 | recombinant ADAM17, EDANS/DABCYL FRET peptide cleavage | inhibition, % at 6.95 µM | 370,000 tested, 0.83% active;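 active = inhibition above the mean of compounds lying between control limits plus 3 SD, set per campaign, cut at about 8.5% in these data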;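 also: 0% = DMSO-only wells as the low control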
NR3A LBD binder: modulates the human NR3A ligand-binding domain; NR3A LBD differential scanning fluorimetry, Tm shift; 0% = protein alone, 100% = glycine-bound protein; Tm shift relative to glycine control, % at 25 µM; 340,000 tested, 2.5% active;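 active = melting temperature shift of at least 10% of the positive control shift, at one fixed dose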
SKN-1 inh: blocks SKN-1 activity in C. elegans | C. elegans VP596 Pgst-4::GFP/RFP ratio, acrylamide-induced, 24 h | inhibition, % at 21.8 µM | 360,000 tested, 0.49% active | AID 624304;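 active = interference check ratio from 0.5 to 1.5 plus GFP to RFP signal ratio inhibition reaching or exceeding a fixed threshold, cut at about 30% in these data, passing the limit was not always enough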
ADAM10 inh: inhibits human ADAM10; O14672; recombinant ADAM10, EDANS/DABCYL FRET peptide cleavage, 3 h; inhibition, % at 7 µM; 370,000 tested, 0.62% active; AID 720582;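 active = inhibition above a per-campaign cutoff equal to the mean of compounds falling between control-based bounds plus 3 SD, cut at about 20% in these data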;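 also: 0% = DMSO wells while the 100% control is not disclosed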
Target sequence (O14672 214-748 limits assumed): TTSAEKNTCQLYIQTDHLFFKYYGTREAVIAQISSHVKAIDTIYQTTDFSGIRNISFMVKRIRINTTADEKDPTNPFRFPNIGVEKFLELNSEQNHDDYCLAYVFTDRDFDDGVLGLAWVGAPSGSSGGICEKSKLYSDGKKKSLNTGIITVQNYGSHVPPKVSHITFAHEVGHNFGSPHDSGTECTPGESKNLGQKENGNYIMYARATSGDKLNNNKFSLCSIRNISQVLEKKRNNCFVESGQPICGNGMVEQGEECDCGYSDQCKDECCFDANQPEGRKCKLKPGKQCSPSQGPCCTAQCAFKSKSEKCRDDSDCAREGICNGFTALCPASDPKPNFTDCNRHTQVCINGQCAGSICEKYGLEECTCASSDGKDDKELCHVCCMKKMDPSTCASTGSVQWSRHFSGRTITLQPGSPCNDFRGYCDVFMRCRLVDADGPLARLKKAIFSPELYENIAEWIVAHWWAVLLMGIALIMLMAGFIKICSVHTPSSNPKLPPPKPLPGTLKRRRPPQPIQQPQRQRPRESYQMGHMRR
ADAM10 ctr: ADAM10 inhibition, counter-screen for ADAM17 exosite hits | recombinant ADAM10, EDANS/DABCYL FRET peptide cleavage, 3 h | 2,900 tested, 47% active | shares compounds with ADAM17 inh | inhibition, % at 6.95 µM | AID 743256;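 active = mean inhibition over the triplicate runs exceeds the activity threshold set in the earlier primary screen, cut at about 20% in these data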;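 also: 0% = DMSO wells and 100% = marimastat wells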
ADAM17 confirm: confirmation of inhibitors of human ADAM17; shares compounds with ADAM17 inh; inhibition, % at 6.95 µM; recombinant ADAM17, EDANS/DABCYL QFRET peptide cleavage; 2,900 tested, 65% active;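 active = mean inhibition across replicates above the hit cutoff set in the primary screen, cut at about 8.5% in these data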;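 also: 0% = DMSO wells and 100% = marimastat wells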
Numbers without * were called inactive; i = inactive; . = no result shown. An excerpt weighted towards active compounds, which were near 4.7% of everything screened.

SMILES	MPTP block	MT1-MMP act inh	ADAM17 inh	NR3A LBD binder	SKN-1 inh	ADAM10 inh	ADAM10 ctr	ADAM17 confirm
CCCNC(=O)C1(C)CCN(Cc2ccc(-c3ccccn3)cc2)C1 (configuration not stated)	-2	1	4	.	5	-11	.	.
O=C(Nc1ccccc1C(=O)N1CCN(c2cccc(Cl)c2)CC1)C1=CSCCO1	1	-1	0	-1	11	11	.	.
CC1(Cc2ccc(OC(F)(F)F)cc2)C(=O)Nc2ccc(OC(F)(F)F)cc21 (configuration not stated)	2	0	11*	.	38*	18	51*	25*
CC1(C(=O)NCc2cccc(C(F)(F)F)c2)CCN1Cc1ccc(-c2ccccc2)o1 (configuration not stated)	-2	-8	13*	.	5	13	16	10*
COc1cccc(/C=c2\s/c(=C\C(=O)C(C)(C)C)[nH]c2=O)c1	7	7	-1	2	-6	6	.	.
CCOc1ccccc1NC(=O)C(OC(=O)c1ccc(CC)cc1)c1ccccc1 (configuration not stated)	3	3	-2	-1	-3	-4	.	.
O=C(COn1nnc2ccc(S(=O)(=O)N3CCOCC3)cc21)NCCc1ccccc1	0	4	13*	-2	14	8	-2	1
CCN(CC)c1ccc(NC(=O)c2cc3c(C)nn(-c4ccccc4)c3s2)cc1	.	.	13*	.	.	19	6	10*
O=C1CCN(S(=O)(=O)c2ccccc2)CCN1CCOCc1cccc(F)c1	-1	-2	10*	0	4	11	-3	3
CCc1ccc(NC2=CC(=O)CC(c3ccco3)C2)cc1 (configuration not stated)	0	-1	9.6*	-2	-18	15	-6	2
Cc1cnc(C(=O)N(c2ccc(N3CCOCC3)cc2)C2C(=O)Nc3ccccc3N=C2c2ccc3c(c2)OCO3)cn1 (configuration not stated)	0	1	11*	.	1	7	11	9.8*
Cc1[nH]n(-c2ccccc2)c(=O)c1C=Nc1cccc(F)c1	2	1	-4	1	10	1	.	.
Cc1ccccc1CN1CCCCC(NC(=O)c2ccc3ccccc3c2)C1=O (configuration not stated)	.	.	22*	.	.	5	7	8
COc1cccc(C(=O)/C=C/Nc2ccc(S(=O)(=O)Nc3ncccn3)cc2)c1	0	0	1	2	5	-7	.	.
CCn1cc([N+](=O)[O-])c(C(=O)Nc2ccc3c(c2)OCCO3)n1	-1	-1	3	0	-7	2	.	.
N#C/C(=C\c1ccc(N2CCOCC2)o1)c1ccccc1	2	-37	-10	4	19	-20	.	.
CCC(C)(C)n1nnnc1C(c1ccc(C)cc1)N(Cc1ccco1)Cc1cccs1 (configuration not stated)	0	-21	9.4*	2	3	13	7	5
COc1ccccc1Nc1nc(N)nc(CSC(=S)N2CC(C)CC(C)C2)n1 (configuration not stated)	3	0	12*	1	6	17	30*	16*
S=C(NN=C1CCCCC1=NNC(=S)N1CCOCC1)N1CCOCC1	.	.	-25	.	.	-88	.	.
CCOC(=O)[C@H]1[C@H]2COc3ccc(C)cc3[C@@H]2N2C(=O)c3cc(Br)ccc3NC(=O)[C@@]12C	0	-16	9.5*	-1	3	10	49*	17*
Cc1csc(NC(=O)CCn2c(=O)oc3ccc(Cl)cc32)n1	-1	5	8.7*	0	6	-6	-3	1
Cc1ccc(N/N=C(/Sc2nnnn2-c2ccccc2)C(=O)c2ccccc2)cc1	14	3	4	-7	-10	12	.	.
COc1ccc(C(O)c2nc(-c3cccc(F)c3)cs2)cc1 (configuration not stated)	1	5	9.9*	.	-1	18	2	2
Cc1ccc(S(=O)(=O)N(C)c2ccc(OCC(=O)OCc3cccc(Br)c3)cc2)cc1	0	-1	9.1*	-1	4	16	25*	16*
C[C@H](NC(=O)c1[nH]cnc1C(=O)Nc1ccccc1)C(=O)OC(C)(C)C	-1	-1	1	-16	4	3	.	.
SMILES	MPTP block	MT1-MMP act inh	ADAM17 inh	NR3A LBD binder	SKN-1 inh	ADAM10 inh	ADAM10 ctr	ADAM17 confirm
Cc1ccccc1Nc1nc(N)nc(COC(=O)CCNS(=O)(=O)c2ccccc2)n1	-2	-4	12*	-1	-6	9	-3	0
NS(=O)(=O)c1ccc(NCc2cc(Cl)ccc2OCc2ccc(F)cc2)cc1	13	-1	9.3*	-10	27	16	20	12*
CC1(C)CCC(=O)c2ccccc21	0	-4	-6	0	4	-7	.	.
CC[C@@]1(C(=O)OC)N[C@H](CN(C)S(=O)(=O)c2ccc(-c3ccccc3)cc2)[C@@H]2C(=O)N(C)C(=O)[C@@H]21	-1	0	13*	0	-6	7	12	6
COc1ccc(C(O)c2nc(-c3cccc(C(F)(F)F)c3)cs2)cc1 (configuration not stated)	2	4	13*	.	10	9	27*	13*
Cc1ccc(CCNC(=O)CCCn2nc(C)c3c(C)n(-c4ccc(C)cc4)nc3c2=O)cc1	-1	3	11*	-12	9	11	5	6
COC(=O)C(C(=O)OC)C1OC23CN(S(=O)(=O)c4ccc(C)cc4)C=CC2(C)C3c2ccccc21 (configuration not stated)	.	.	6	.	.	12	.	.
O=[N+]([O-])c1ccc(S(=O)(=O)Nc2ccncc2)cc1	0	-2	-1	0	6	7	.	.
CCCn1c(CCNc2nc(-c3cccc(Br)c3)cs2)nc2ccccc21	1	0	11*	1	0	11	17	11*
CCOc1ccc(NC(=O)CC2SC(=O)N(c3ccccc3)C2=O)cc1 (configuration not stated)	0	-1	9.6*	-14	7	15	14	41*
CCc1ccc(N2CC(C)Cn3c2nc2c3c(=O)n(CCN3CCOCC3)c(=O)n2C)cc1 (configuration not stated)	-3	6	9.1*	-2	-10	-1	-5	1
COC(=O)Nc1nnc(-c2ccncc2)s1	-4	-6	-230	2	-4	i	.	.
O=C(CCc1c[nH]c2ccccc12)OCC(=O)c1ccccc1	0	1	0	.	0	2	.	.
